Experimental findings from PubChem BioAssay are described below.

The nature of experiment [1]: SK-BR-3 cell growth inhibitors, pilot screen, 24 h, human (AID 572).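 Note: compound exposure lasted between 18 and 24 h rather than exactly 24 h; 100% = carrier-treated control wells.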 Particulars: SK-BR-3 viability, CellTiter-Glo luminescence, at 10 µM, stronger effect = lower value.
Experiment [2] is described as follows: HUVEC growth inhibition – cell-based, human, primary screen (AID 575;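 active = viability at or below 30% in both replicate assays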;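 note: 100% = median of untreated cell wells with 0.1% DMSO on each plate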). The settings on record: HUVEC proliferation, CellTiter-Glo luminescence, 72 h; at 10 µM; stronger effect = lower value. The procedure, abridged:
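Test system: primary human umbilical vein endothelial cells. Quantity: 1250 cells/well. Compound: single 10 µM dose, 0.1% DMSO, from 5x medium stock. Timing: 72 h treatment at 37 °C. Detection: ATP-based CellTiter-Glo luminescent read. Benchmarks: vehicle and MePR control wells. Format: 384-well plates coated with collagen.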
A general note: Cellular ATP, detected with luciferase, serves as a proxy for viable cell number.

Experiment [3] is described as follows: growth inhibitors of H69AR lung tumor, primary screen, human, duplicate replicates (AID 580;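 active = viability at or under a set limit in both replicates, limit being median viability minus 3 SD, cut at about 48% in these data, passing the limit was not always enough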;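 note: 100% = mean luminescence of untreated wells and 0% = no signal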). Particulars: H69AR lung tumor cells viability, ATP luminescence, 72 h; at 10 µM; stronger effect = lower value.
The nature of experiment [4]: reversal of MRP1-mediated doxorubicin resistance, pilot screen, H69AR cells, doxorubicin co-treatment (AID 601;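 active = viability loss from added drug above about 55%, and viability with drug at most 40%, in both replicates, limit read from the data, passing the limit was not always enough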). The settings on record: CellTiter-Glo, 72 h, at 10 µM; for differential viability (reversal): stronger effect = higher value.
Experiment [5] in a line: 384-well plate pilot, post-Golgi transport modulator project, inhibition of yeast transport mutant growth (AID 636; in the data active = inhibition above about 31%). Particulars: absorbance 615 nm, about 18 h, stronger effect = higher value.
Experiment [6] is described as follows: growth suppression of yeast trafficking mutant, preliminary HTS, modulators of trafficking downstream of Golgi apparatus project, 1536-format plate, OD 615 nm (AID 637; in the data active = inhibition above about 30%). Particulars: yeast transport mutant growth, absorbance 615 nm, 18 h; stronger effect = higher value.
[7] abbreviates: H69AR cells + 2 uM doxorubicin, measured here: viability with 2 uM doxorubicin, stronger effect = lower value.
Where [8] appears, read: H69AR cells, compound alone cytotoxicity.

Structures are written as SMILES. Activity calls are given as the source filed them.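 Rule for the calls, unless noted: active = viability at or below 10% of carrier control in both of two separate runs; inconclusive = viability at or below 10% in only one of the two runs; inactive = the rest.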

What is called viability is a read-out of living cells in per cent, often relative to untreated cells. By inhibition is commonly meant the drop in the measured response relative to a control, in per cent. Turning to `COc1ccc(NC(=O)N2CCC(c3nc(-c4cccs4)no3)CC2)cc1`, the viability is 121% (inactive) in experiment [1]; 98.3% (inactive) in experiment [2]; 95.6% (inactive) in experiment [3]; 80.2% in experiment [4] (setting [7]); 95.6% in experiment [4] (setting [8]). The differential viability (reversal) in experiment [4] (H69AR cells + 2 uM doxorubicin) is 15.4% (inactive). In addition, the inhibition in experiment [5] was -2.4% (inactive); in experiment [6], 0.73% (inactive).
On to `CCOc1ccc(-c2cn(S(=O)(=O)c3cccc4nsnc34)nc2N)cc1`, for which the viability in experiment [1] is 117% (inactive); in experiment [2], 94.8% (inactive); in experiment [3], 84.8% (inactive); in experiment [4] (setting [7]), 81.6%; in experiment [4] (setting [8]), 84.8%. The differential viability (reversal) in experiment [4] (H69AR cells + 2 uM doxorubicin) is 3.21% (inactive). Also, the inhibition in experiment [5] was 34.9% (active); in experiment [6] it was 31% (active).
As to `CNc1nnc(-c2cccc(N(C)C)c2)s1`, the viability in experiment [1] was 111% (inactive); in experiment [2] it was 95.9% (inactive); in experiment [3] it was 92% (inactive); in experiment [4] (setting [7]) it was 84.6%; in experiment [4] (setting [8]) it was 92%. In experiment [4] (H69AR cells + 2 uM doxorubicin), the differential viability (reversal) was 7.45% (inactive). Further, the values for the inhibition in experiment [5] and in experiment [6] were -4.55% (inactive) and 7.38% (inactive), respectively.
As for `CCN(CC)C(=O)C1=C(C)Nc2nnnn2C1c1cccnc1` (stereo unspecified), the viability is 94% (inactive) in experiment [1]; 109% (inactive) in experiment [2]; 93.8% (inactive) in experiment [3]; 89.3% in experiment [4] (setting [7]); 93.8% in experiment [4] (setting [8]). Also, in experiment [4] (H69AR cells + 2 uM doxorubicin), the differential viability (reversal) is 4.5% (inactive). Further, the inhibition is 0.52% (inactive) in experiment [5] and 3.11% (inactive) in experiment [6].
Take `Cc1ccccc1Nc1cc2ccccc2c(=O)[nH]1`: the viability is 95.5% (inactive) in experiment [1]; 63.8% (inactive) in experiment [2]; 102% (inactive) in experiment [3]; 99.5% in experiment [4] (setting [7]); 102% in experiment [4] (setting [8]). The differential viability (reversal) in experiment [4] (H69AR cells + 2 uM doxorubicin) is 2.71% (inactive). Also, the inhibition in experiment [5] is 4.61% (inactive); in experiment [6], 17.8% (inactive).
Regarding `CCOC(=O)/C=C1\SCC(=O)N1Cc1nnc(-c2ccccc2Br)o1`, the viability in experiment [1] was 107% (inactive); in experiment [2] it was 97.5% (inactive); in experiment [3], 91.3% (inactive); in experiment [4] (setting [7]) it was 88.2%; in experiment [4] (setting [8]) it was 91.3%. In experiment [4] (H69AR cells + 2 uM doxorubicin), the differential viability (reversal) is 3.01% (inactive). Moreover, the inhibition in experiment [5] is -7.81% (inactive); in experiment [6], 1.82% (inactive).
As for `Cc1nc2ccccn2c(=O)c1CCN1CCC(C(=O)c2ccc(F)cc2)CC1`, the viability was 75% (inactive) in experiment [1]; 83.6% (inactive) in experiment [2]; 86.3% (inactive) in experiment [3]; 101% in experiment [4] (setting [7]); 86.3% in experiment [4] (setting [8]). The differential viability (reversal) in experiment [4] (H69AR cells + 2 uM doxorubicin) is -15.1% (inactive). The inhibition was 1.69% (inactive) in experiment [5] and 17.2% (inactive) in experiment [6].
As to `CN1CC=C2C(C#N)=C(N)C(C#N)(C#N)C(Cc3ccccc3)C2C1` (stereo unspecified), the viability in experiment [1] is 85% (inactive); in experiment [2], 69% (inactive); in experiment [3], 84.6% (inactive); in experiment [4] (setting [7]) it was 87.5%; in experiment [4] (setting [8]) it was 84.6%. For the same compound, the differential viability (reversal) in experiment [4] (H69AR cells + 2 uM doxorubicin) was -2.88% (inactive). The inhibition in experiment [5] was -8.22% (inactive); in experiment [6], -7.26% (inactive).
Turning to `COCCNC(=O)C(c1cccs1)N(C(=O)Cn1nnc2ccccc21)c1ccccc1` (stereo unspecified), the viability in experiment [1] was 97% (inactive); in experiment [2] it was 107% (inactive); in experiment [3], 97.2% (inactive); in experiment [4] (setting [7]), 94%; in experiment [4] (setting [8]) it was 97.2%. Moreover, the differential viability (reversal) in experiment [4] (H69AR cells + 2 uM doxorubicin) was 3.17% (inactive). Moreover, the inhibition is -2.34% (inactive) in experiment [5] and -5.9% (inactive) in experiment [6].
In the case of `Cc1ccc(-c2ccc(SCC(=O)Nc3nonc3C)nn2)cc1`, the viability in experiment [1] was 94% (inactive); in experiment [2], 81.8% (inactive); in experiment [3], 88.8% (inactive); in experiment [4] (setting [7]), 93.5%; in experiment [4] (setting [8]) it was 88.8%. In addition, the differential viability (reversal) in experiment [4] (H69AR cells + 2 uM doxorubicin) is -4.68% (inactive). In addition, the inhibition is -7.57% (inactive) in experiment [5] and -0.55% (inactive) in experiment [6].
Consider `CCC(C)NCC(O)COCc1ccc(Cl)cc1` (stereo unspecified), for which the viability is 89% (inactive) in experiment [1]; 101% (inactive) in experiment [2]; 99.7% (inactive) in experiment [3]; 88.2% in experiment [4] (setting [7]); 99.7% in experiment [4] (setting [8]). The differential viability (reversal) in experiment [4] (H69AR cells + 2 uM doxorubicin) was 11.5% (inactive). Besides, the figures for the inhibition in experiment [5] and in experiment [6] were 0.52% (inactive) and -4.59% (inactive), respectively.
Regarding `Cc1ccc(Cn2nnc(C(=O)Nc3cccc(C)c3C)c2N)cc1`, the viability in experiment [1] was 97% (inactive); in experiment [2], 63.1% (inactive); in experiment [3], 86.2% (inactive); in experiment [4] (setting [7]), 94.1%; in experiment [4] (setting [8]), 86.2%. Moreover, the differential viability (reversal) in experiment [4] (H69AR cells + 2 uM doxorubicin) was -7.94% (inactive). Further, the inhibition was -6.1% (inactive) in experiment [5] and -2.3% (inactive) in experiment [6].
Take `CCCC(=O)n1nc(-c2ccc(OC)cc2)nc1N`: the viability in experiment [1] was 101% (inactive); in experiment [2], 93.6% (inactive); in experiment [3], 105% (inactive); in experiment [4] (setting [7]), 98.3%; in experiment [4] (setting [8]) it was 105%. Further, in experiment [4] (H69AR cells + 2 uM doxorubicin), the differential viability (reversal) is 7% (inactive). For the same compound, the inhibition in experiment [5] is -1.56% (inactive); in experiment [6], 5.74% (inactive).
Take `COCCn1c(Sc2nc(C)cs2)nc2c1c(=O)[nH]c(=O)n2C`: the viability is 85% (inactive) in experiment [1]; 106% (inactive) in experiment [2]; 101% (inactive) in experiment [3]; 96.6% in experiment [4] (setting [7]); 101% in experiment [4] (setting [8]). Besides, in experiment [4] (H69AR cells + 2 uM doxorubicin), the differential viability (reversal) is 4.51% (inactive). Further, the inhibition in experiment [5] was -5.07% (inactive); in experiment [6], 3.45% (inactive).
Turning to `Cc1ccc(C)c(-n2nnnc2SCC(=O)NCCC2=CCCCC2)c1`, the viability in experiment [1] was 91% (inactive); in experiment [2] it was 73.5% (inactive); in experiment [3] it was 93.2% (inactive); in experiment [4] (setting [7]) it was 105%; in experiment [4] (setting [8]), 93.2%. Further, the differential viability (reversal) in experiment [4] (H69AR cells + 2 uM doxorubicin) is -11.3% (inactive). In addition, the inhibition in experiment [5] is -4.66% (inactive); in experiment [6], 2.36% (inactive).
`COC(=O)c1ccc(COC(=O)c2c(C)nn(Cc3ccccc3Cl)c2Cl)o1`: the viability in experiment [1] was 69% (inactive); in experiment [2], 94.6% (inactive); in experiment [3] it was 86.2% (inactive); in experiment [4] (setting [7]) it was 82.1%; in experiment [4] (setting [8]), 86.2%. Also, the differential viability (reversal) in experiment [4] (H69AR cells + 2 uM doxorubicin) is 4.08% (inactive). Also, the inhibition in experiment [5] is -4.38% (inactive); in experiment [6] it was 3.82% (inactive).
In the case of `COc1ccccc1-c1nnc(NC(=O)c2ccc(S(=O)(=O)N(C)Cc3ccccc3)cc2)o1`, the viability in experiment [1] is 85% (inactive); in experiment [2], 23.9% (active); in experiment [3], 19.2% (active); in experiment [4] (setting [7]), 44.3%; in experiment [4] (setting [8]) it was 19.2%. The differential viability (reversal) in experiment [4] (H69AR cells + 2 uM doxorubicin) is -25.1% (inactive). The inhibition in experiment [5] is 1.3% (inactive); in experiment [6], 6.56% (inactive).
